In ChEMBL document CHEMBL4043299, “Repurposing a Library of Human Cathepsin L Ligands: Identification of Macrocyclic Lactams as Potent Rhodesain and Trypanosoma brucei Inhibitors” (J Med Chem, 2018):
Values after ≈ are worked out from the molar mass of the structure shown. Active and inactive are the calls of the source. The calls are words filed in the database; no cut-off is given here.

Assays:
[1] = Octanol-water intrinsic distribution co-efficient, log D of the compound at 100 uM at pH 7.4 after 16 to 22 hrs by CAMDIS assay; type: physicochemical
Outline: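 Distribution between octanol and aqueous buffer at pH 7.4, CAMDIS carrier-mediated system.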

[2] = Solubility of the compound at pH 6.5 by LYSA; type: physicochemical; conditions: buffer
Outline: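 Lyophilisation solubility assay at pH 6.5.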

[3] = target: Rhodesain (Trypanosoma brucei rhodesiense, UniProt Q95PM0); experiment: Inhibition of Trypanosoma brucei rhodesiense rhodesain using Cbz-Phe-Arg-AMC as substrate by fluorimetric method
Outline: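 Fluorescence-based protease assay. IC50 was converted to Ki by the Cheng-Prusoff equation. Values are the average of two measurements, each run in duplicate.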

[4] = target: Procathepsin L (Homo sapiens, UniProt P07711); experiment: Inhibition of human CatL using Cbz-Phe-Arg-AMC as substrate measured over 30 mins by fluorimetric method
[5] = Effective permeability of the compound after 15 hrs by PAMPA; type: physicochemical; conditions: read-out: Peff
[6] = target: Cytochrome P450 3A4 (Homo sapiens, UniProt P08684); experiment: Inhibition of CYP3A4 in human liver microsomes using DBF as substrate by fluorescence assay; type: ADME
[7] = target: Cytochrome P450 2D6 (Homo sapiens, UniProt P10635); experiment: Inhibition of CYP2D6 in human liver microsomes using AMMC as substrate by fluorescence assay; type: ADME
[8] = target: Cytochrome P450 2C9 (Homo sapiens, UniProt P11712); experiment: Inhibition of CYP2C9 in human liver microsomes using MFC as substrate by fluorescence assay
[9] = Half life in C57BL/6J mouse administered via iv as bolus dose by LC-MS/MS analysis; type: ADME, organism-based; conditions: in vivo
Outline: (§1)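 Male adult C57BL/6J mice, single i.v. bolus in N-methylpyrrolidinone/40% aqueous hydroxypropyl-γ-cyclodextrin (30/70); blood at 5, 15, 30 min, 1, 2, 4, 8 h; plasma by centrifugation, stored −20 °C; LC–MS/MS; non-compartmental analysis.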

[10] = Clearance in C57BL/6J mouse administered via iv as bolus dose by LC-MS/MS analysis; type: ADME, organism-based; conditions: in vivo; outline: as §1
[11] = Volume of distribution at steady state in C57BL/6J mouse administered via iv as bolus dose by LC-MS/MS analysis; type: ADME, organism-based; conditions: in vivo, read-out: Vdss; outline: as §1
[12] = Ratio of drug level in brain to plasma in C57BL/6J mouse administered via iv as bolus dose by LC-MS/MS analysis
[13] = tested on: MDR1; experiment: Efflux ratio of permeability across pig LLC-PK1 cells expressing human MDR1 at 1 uM after 3.5 hrs by LC-MS/MS analysis; type: ADME, cell-based, Sus scrofa
Outline: (§2)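 Porcine kidney LLC-PK1 cells stably transfected with human ABCB1 (MDR1) or mouse Abcb1a (Mdr1a). Cells were grown with 10% FCS and 100 ng/mL colchicine and seeded on permeable inserts, then assayed on day 4. Compound was added at 1 μM to the apical or basolateral side, and transport was run in both directions in triplicate at 37 °C, 5% CO2. Donor and receiver were sampled at 3.5 h and quantified by LC–MS/MS. Lucifer yellow was used as the monolayer tightness control.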

[14] = tested on: Mdr1a; experiment: Efflux ratio of permeability across pig LLC-PK1 cells expressing mouse Mdr1a at 1 uM after 3.5 hrs by LC-MS/MS analysis; type: ADME, cell-based, Sus scrofa; outline: as §2
[15] = tested on: Trypanosoma brucei rhodesiense; experiment: Antitrypanosomal activity against bloodstream form of Trypanosoma brucei rhodesiense STIB 900 infected in NMRI mouse assessed as reduction of parasitemia at 25 mg/kg, ip bid administered for 4 consecutive days starting 3 days post infection measured 24 hrs post last dose; type: functional, organism-based
Outline: (§3)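 Mice infected with T. b. rhodesiense STIB900 (acute model); dosing from day 3 post-infection on four consecutive days, 25 mg kg⁻¹ i.p. twice daily, 0.1 mL/10 g; three infected-untreated controls; parasitaemia monitored by tail-snip blood smears twice weekly for two weeks, then weekly to day 60; relapse day recorded post-infection.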

[16] = Plasma concentration in rat at 3 mg/kg administered via infusion over 30 mins; type: ADME, organism-based; conditions: iv
Outline: (§4)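 Rats given 3 mg kg⁻¹ by infusion over 30 min, then sacrificed; plasma, brain and CSF concentrations measured; ratios to plasma derived; average of three independent measurements.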

[17] = Drug uptake in rat brain at 3 mg/kg administered via infusion over 30 mins; type: ADME, organism-based; conditions: iv, read-out: Drug uptake; outline: as §4
[18] = Drug uptake in rat cerebrospinal fluid at 3 mg/kg administered via infusion over 30 mins; type: ADME, organism-based; conditions: iv, read-out: Drug uptake; outline: as §4
[19] = Ratio of drug level in rat brain to plasma at 3 mg/kg administered via infusion over 30 mins; conditions: iv
[20] = Ratio of drug level in rat CSF to plasma at 3 mg/kg administered via infusion over 30 mins; conditions: iv
[21] = tested on: Trypanosoma brucei rhodesiense; experiment: Antitrypanosomal activity against bloodstream form of Trypanosoma brucei rhodesiense STIB 900 assessed as parasite growth inhibition incubated for 24 to 48 hrs followed by 72 hrs recovery by Alamar blue assay; type: functional
[22] = tested on: Trypanosoma brucei rhodesiense; experiment: Antitrypanosomal activity against bloodstream form of Trypanosoma brucei rhodesiense STIB 900 infected in NMRI mouse assessed as days required to prevent relapse of trypanosome at 25 mg/kg, ip bid administered for 4 consecutive days starting 3 days post infection; type: functional; outline: as §3
[23] = tested on: Trypanosoma brucei rhodesiense; experiment: Antitrypanosomal activity against bloodstream form of Trypanosoma brucei rhodesiense STIB 900 infected in NMRI mouse assessed as mouse survival at 25 mg/kg, ip bid administered for 4 consecutive days starting 3 days post infection (reference value: 13 days); type: functional
Outline: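 T. b. rhodesiense STIB900 acute mouse infection model. Dosing was 25 mg/kg i.p. twice daily for 4 consecutive days, starting 3 days post-infection, at 0.1 mL/10 g. Three infected mice served as untreated controls without vehicle. Parasitaemia was followed by tail-blood smears twice weekly for two weeks, then weekly to day 60. Relapse day and mean survival days were recorded.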

[24] = Drug uptake in bloodstream form of Trypanosoma brucei rhodesiense STIB 900 infected NMRI mouse blood at 25 mg/kg, ip bid administered for 4 consecutive days starting 3 days post infection measured at 1 hr post last dose; type: ADME, organism-based; conditions: read-out: Drug uptake
[25] = Drug uptake in bloodstream form of Trypanosoma brucei rhodesiense STIB 900 infected NMRI mouse blood at 25 mg/kg, ip bid administered for 4 consecutive days starting 3 days post infection measured at 4 hrs post last dose; type: ADME, organism-based; conditions: read-out: Drug uptake
[26] = Drug uptake in bloodstream form of Trypanosoma brucei rhodesiense STIB 900 infected NMRI mouse blood at 25 mg/kg, ip bid administered for 4 consecutive days starting 3 days post infection measured at 16 hrs post last dose; type: ADME, organism-based; conditions: read-out: Drug uptake
[27] = tested on: Trypanosoma brucei brucei; experiment: Antitrypanosomal activity against Trypanosoma brucei brucei TC 221 assessed as parasite growth inhibition after 72 hrs by Alamar blue assay; type: functional; conditions: TC 221, 72 h
[28] = target: Cathepsin B (Homo sapiens, UniProt P07858); experiment: Inhibition of human cathepsin B
[29] = target: T1, Cathepsin K (Homo sapiens, UniProt P43235); experiment: Inhibition of human cathepsin K
T1 sequence (P43235 whole entry): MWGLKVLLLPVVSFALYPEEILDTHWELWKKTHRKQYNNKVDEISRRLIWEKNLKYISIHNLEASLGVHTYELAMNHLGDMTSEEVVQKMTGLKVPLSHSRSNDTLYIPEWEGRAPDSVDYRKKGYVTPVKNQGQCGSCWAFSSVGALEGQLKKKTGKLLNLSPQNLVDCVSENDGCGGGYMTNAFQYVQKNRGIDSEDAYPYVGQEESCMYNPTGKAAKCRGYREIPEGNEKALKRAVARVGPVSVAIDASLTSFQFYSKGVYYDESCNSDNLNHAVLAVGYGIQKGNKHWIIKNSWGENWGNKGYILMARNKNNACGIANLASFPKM

[30] = target: Cathepsin S (Homo sapiens, UniProt P25774); experiment: Inhibition of human cathepsin S
[31] = target: T2, Cathepsin L2 (Homo sapiens, UniProt O60911); experiment: Inhibition of human cathepsin V
T2 sequence (O60911 whole entry): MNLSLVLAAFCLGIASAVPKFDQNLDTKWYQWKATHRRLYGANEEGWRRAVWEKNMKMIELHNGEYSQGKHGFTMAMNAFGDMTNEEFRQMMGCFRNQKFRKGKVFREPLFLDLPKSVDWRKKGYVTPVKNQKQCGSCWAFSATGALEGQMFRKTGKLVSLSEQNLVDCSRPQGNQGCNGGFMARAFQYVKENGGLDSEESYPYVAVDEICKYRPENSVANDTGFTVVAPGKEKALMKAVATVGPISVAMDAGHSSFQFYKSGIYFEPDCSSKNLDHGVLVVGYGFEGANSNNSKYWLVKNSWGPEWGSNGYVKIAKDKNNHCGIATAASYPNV

Cytochrome P450 3A4, sequence (P08684 whole entry): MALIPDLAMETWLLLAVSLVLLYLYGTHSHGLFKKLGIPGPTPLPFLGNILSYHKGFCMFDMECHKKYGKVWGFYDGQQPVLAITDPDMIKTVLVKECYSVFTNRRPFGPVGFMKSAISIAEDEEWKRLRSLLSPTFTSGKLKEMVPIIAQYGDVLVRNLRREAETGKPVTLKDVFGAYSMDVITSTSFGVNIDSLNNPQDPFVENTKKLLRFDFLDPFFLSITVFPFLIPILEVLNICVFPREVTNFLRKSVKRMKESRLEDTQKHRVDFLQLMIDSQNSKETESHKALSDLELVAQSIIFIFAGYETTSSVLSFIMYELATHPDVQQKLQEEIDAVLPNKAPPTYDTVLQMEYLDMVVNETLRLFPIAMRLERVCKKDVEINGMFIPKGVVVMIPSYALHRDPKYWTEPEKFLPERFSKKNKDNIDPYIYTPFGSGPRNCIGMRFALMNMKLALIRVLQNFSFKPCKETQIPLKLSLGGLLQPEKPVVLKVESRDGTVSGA
Procathepsin L, sequence (P07711 whole entry): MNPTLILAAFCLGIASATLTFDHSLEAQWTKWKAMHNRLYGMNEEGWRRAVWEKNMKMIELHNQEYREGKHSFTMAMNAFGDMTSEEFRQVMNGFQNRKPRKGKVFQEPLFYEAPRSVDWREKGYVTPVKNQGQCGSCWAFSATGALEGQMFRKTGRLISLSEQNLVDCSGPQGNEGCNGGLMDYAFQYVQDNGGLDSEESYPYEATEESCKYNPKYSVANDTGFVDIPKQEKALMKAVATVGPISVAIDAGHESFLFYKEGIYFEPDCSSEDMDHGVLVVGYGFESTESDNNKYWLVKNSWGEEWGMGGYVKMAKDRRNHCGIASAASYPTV
Cytochrome P450 2C9, sequence (P11712 whole entry): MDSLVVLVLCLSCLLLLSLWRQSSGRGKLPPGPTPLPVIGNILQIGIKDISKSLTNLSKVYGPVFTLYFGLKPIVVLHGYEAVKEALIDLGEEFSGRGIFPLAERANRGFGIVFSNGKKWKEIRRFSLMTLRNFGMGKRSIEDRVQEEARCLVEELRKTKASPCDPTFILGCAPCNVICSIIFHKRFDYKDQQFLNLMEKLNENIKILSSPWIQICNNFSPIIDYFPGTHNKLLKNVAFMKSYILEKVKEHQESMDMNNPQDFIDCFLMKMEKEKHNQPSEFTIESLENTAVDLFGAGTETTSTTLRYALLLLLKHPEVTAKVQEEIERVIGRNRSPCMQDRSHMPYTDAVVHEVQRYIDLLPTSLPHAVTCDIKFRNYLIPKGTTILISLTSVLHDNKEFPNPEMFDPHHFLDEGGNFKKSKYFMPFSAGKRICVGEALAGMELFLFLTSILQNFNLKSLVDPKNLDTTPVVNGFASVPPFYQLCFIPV
Cathepsin S, sequence (P25774 whole entry): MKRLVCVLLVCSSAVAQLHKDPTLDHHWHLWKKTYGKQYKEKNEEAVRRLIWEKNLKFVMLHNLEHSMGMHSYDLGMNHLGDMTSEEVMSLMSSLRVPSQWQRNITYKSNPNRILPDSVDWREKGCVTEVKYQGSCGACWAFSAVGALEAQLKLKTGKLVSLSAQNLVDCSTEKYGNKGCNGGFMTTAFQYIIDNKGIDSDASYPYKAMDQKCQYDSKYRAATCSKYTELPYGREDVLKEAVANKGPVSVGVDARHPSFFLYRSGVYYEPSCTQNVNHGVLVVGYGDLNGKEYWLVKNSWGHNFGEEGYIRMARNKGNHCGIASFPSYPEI
Cytochrome P450 2D6, sequence (P10635 whole entry): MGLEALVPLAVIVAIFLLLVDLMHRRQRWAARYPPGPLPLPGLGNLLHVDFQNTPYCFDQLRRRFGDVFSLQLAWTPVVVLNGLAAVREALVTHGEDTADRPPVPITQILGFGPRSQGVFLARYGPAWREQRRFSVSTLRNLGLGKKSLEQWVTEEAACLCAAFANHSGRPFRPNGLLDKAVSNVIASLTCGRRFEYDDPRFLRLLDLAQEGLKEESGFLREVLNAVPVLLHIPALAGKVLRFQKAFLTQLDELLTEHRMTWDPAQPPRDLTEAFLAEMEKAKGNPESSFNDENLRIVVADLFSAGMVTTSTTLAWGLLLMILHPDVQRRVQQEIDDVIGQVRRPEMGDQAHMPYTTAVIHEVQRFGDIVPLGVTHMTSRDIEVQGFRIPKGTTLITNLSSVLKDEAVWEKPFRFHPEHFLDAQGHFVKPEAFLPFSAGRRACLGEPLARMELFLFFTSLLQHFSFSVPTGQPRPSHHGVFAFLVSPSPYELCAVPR
Rhodesain, sequence (Q95PM0 whole entry): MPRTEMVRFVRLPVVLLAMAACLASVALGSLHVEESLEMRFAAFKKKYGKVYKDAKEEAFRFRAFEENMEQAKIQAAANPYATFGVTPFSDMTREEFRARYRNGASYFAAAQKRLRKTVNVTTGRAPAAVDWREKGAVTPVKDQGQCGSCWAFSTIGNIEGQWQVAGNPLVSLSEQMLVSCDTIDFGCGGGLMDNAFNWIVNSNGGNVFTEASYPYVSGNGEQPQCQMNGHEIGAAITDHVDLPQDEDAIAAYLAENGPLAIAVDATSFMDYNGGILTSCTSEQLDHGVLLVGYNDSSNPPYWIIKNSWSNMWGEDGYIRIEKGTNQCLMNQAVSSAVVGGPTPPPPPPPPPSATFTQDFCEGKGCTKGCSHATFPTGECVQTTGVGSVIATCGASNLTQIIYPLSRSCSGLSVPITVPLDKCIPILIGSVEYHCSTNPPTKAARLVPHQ

Question: For `N#CC1(NC(=O)[C@@H]2Cc3ccc(c(Cl)c3)OCCCCOc3cc(C(F)(F)F)ccc3C(=O)N2)CC1`, which logD at 100 µM [1] is on record?
Answer: The logD at 100 µM was 3.7.

Question: And the solubility [2]?
Answer: Its solubility is 12 µg/mL (≈ 23 µM).

Question: And the Ki [3]?
Answer: The Ki was 11 nM.

Question: And the Ki [4]?
Answer: The Ki was 10 nM.

Question: What about the Papp at 15 h [5] of the same compound?
Answer: Its Papp at 15 h is 0.4 ×10⁻⁶ cm/s.

Question: What about the IC50 [6] of the same compound?
Answer: The IC50 was 43000 nM.

Question: And the IC50 [7]?
Answer: Its IC50 is 11000 nM.

Question: And the IC50 [8]?
Answer: Its IC50 is 16000 nM.

Question: And the half-life [9]?
Answer: The half-life was 2.7 h.

Question: What about the clearance [10] of the same compound?
Answer: Its clearance is 79 mL/min/kg.

Question: And the Vd [11]?
Answer: The Vd was 7.2 L/kg.

Question: And the Kp [12]?
Answer: The Kp was less than 0.5.

Question: What about the efflux ratio at 3.5 h, 1 µM [13] of the same compound?
Answer: The efflux ratio at 3.5 h, 1 µM was 26.

Question: What about the efflux ratio at 3.5 h, 1 µM [14] of the same compound?
Answer: The efflux ratio at 3.5 h, 1 µM was 53.

Question: What about the Activity [15] of the same compound?
Answer: Its Activity is “Active”.

Question: And the concentration at 0.5 h [16]?
Answer: Its concentration at 0.5 h is 404 ng/mL.

Question: What about the concentration at 0.5 h [17] of the same compound?
Answer: The concentration at 0.5 h was 256 ng/g.

Question: And the concentration at 0.5 h [18]?
Answer: Its concentration at 0.5 h is 2.3 ng/mL.

Question: What about the Kp at 0.5 h [19] of the same compound?
Answer: The Kp at 0.5 h was 0.7.

Question: And the Kp at 0.5 h [20]?
Answer: The Kp at 0.5 h was 0.006.

Question: What about the IC50 [21] of the same compound?
Answer: The IC50 was 10 nM.

Question: And the Time [22]?
Answer: Its Time is 10.2 days.

Question: What about the Survival [23] of the same compound?
Answer: Its Survival is 16.3 days.

Question: And the concentration at 1 h [24]?
Answer: Its concentration at 1 h is 237 ng/mL.

Question: What about the concentration at 4 h [25] of the same compound?
Answer: Its concentration at 4 h is 15.1 ng/mL.

Question: What about the concentration at 16 h [26] of the same compound?
Answer: The concentration at 16 h was 4.8 ng/mL.

Question: What about the IC50 [27] of the same compound?
Answer: The IC50 was 4 nM.

Question: And the IC50 [28]?
Answer: Its IC50 is 9000 nM.

Question: What about the IC50 [29] of the same compound?
Answer: The IC50 was no less than 25000 nM.

Question: And the IC50 [30]?
Answer: The IC50 was 2700 nM.

Question: What about the IC50 [31] of the same compound?
Answer: The IC50 was 1040 nM.
